Measurements as given in ChEMBL document CHEMBL2417396 (J Nat Prod, 2013).
Calls of active or inactive are those of the source. The calls are words filed in the database; no cut-off is given here.

How the values were obtained:
Tubulin (Homo sapiens) [1] = target: T1, Tubulin (Homo sapiens) (UniProt P68371+Q9H4B7+P0DPH7+P68366+Q13509+Q71U36+P04350+Q3ZCM7+P07437+P68363+Q9BQE3+Q6PEY2+Q13885+Q9BVA1+Q9BUF5); test: Displacement of [3H]colchicine from tubulin (unknown origin) at 50 uM; type: protein-complex assay
How it was run: (§1)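 Colchicine binding assay with 1 μM tubulin and 5.0 μM [3H]colchicine. Inhibitor tested at 50, 5 and/or 1 μM.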

[2] = Inhibition of bovine brain tubulin polymerization after 20 mins; parameters: species or system Bos taurus
How it was run: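 Purified bovine brain tubulin, 10 μM (1.0 mg/mL), preincubated with a concentration series in glutamate buffer at 30 °C, then cooled to 0 °C. GTP added, then warmed to 30 °C to start assembly. Turbidity read at 350 nm, with disassembly checked by cooling.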

NCI-H460 = test: Cytotoxicity against human NCI-H460 cells by SRB assay; type: functional
How it was run: (§2)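 Cell lines obtained from ATCC and kept in recommended media containing gentamicin and amphotericin B. Growth inhibition was measured by the NCI standard sulforhodamine B assay. GI50 is the drug concentration calculated to halve net protein increase relative to untreated cells. Values are averages of at least three separate experiments, each run in triplicate.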

DU-145 = test: Cytotoxicity against human DU145 cells by SRB assay; type: functional; how it was run: as §2
SK-OV-3 = test: Cytotoxicity against human SKOV3 cells by SRB assay; type: functional; how it was run: as §2
Tubulin (Homo sapiens) [3] = target: T1, Tubulin (Homo sapiens); test: Displacement of [3H]colchicine from tubulin (unknown origin) at 5 uM; type: protein-complex assay; how it was run: as §1
Mus musculus = test: Vascular disrupting activity in human PC3 cells xenografted SCID mouse assessed as decrease of blood flow in tumor at 350 mg/kg, ip after 80 mins by bioluminescence imaging analysis; type: functional, organism-based; parameters: dose 350 mg/kg; settings: PC-3

In the case of COc1ccc2c(C(=O)c3cc(OC)c(OC)c(OC)c3)c(-c3ccc(OC)c(OP(=O)(O)O)c3)n(C)c2c1, the inhibition (Tubulin (Homo sapiens) [1]) is reported as 29%, the IC50 [2] is reported as > 20000 nM and the GI50 (NCI-H460) is reported as 3560 nM. The GI50 (DU-145) was 4670 nM and the GI50 (SK-OV-3) was 8640 nM.
In the case of COc1ccc(/C=C\c2cc(OC)c(OC)c(OC)c2)cc1O [COMBRETASTATIN A4], the GI50 (NCI-H460) is reported as 2.8 nM, the GI50 (DU-145) is reported as 0.54 nM and the GI50 (SK-OV-3) is reported as 0.42 nM.
COc1ccc(/C=C\c2cc(OC)c(OC)c(OC)c2)cc1OP(=O)(O)O [FOSBRETABULIN DISODIUM] gave a GI50 (NCI-H460) of 66 nM and a GI50 (DU-145) of 16 nM.
In the case of COc1ccc2c(C(=O)c3cc(OC)c(OC)c(OC)c3)c(-c3ccc(OC)c(OP(=O)(O)O)c3)[nH]c2c1, the inhibition (Tubulin (Homo sapiens) [3]) is reported as 26%, the IC50 [2] is reported as 4200 nM and the GI50 (NCI-H460) is reported as 31.1 nM. The Activity (Mus musculus) was “Active”, the GI50 (DU-145) was 29.7 nM and the GI50 (SK-OV-3) was 22.3 nM.
With COc1ccc2c(C(=O)c3cc(OC)c(OC)c(OC)c3)c(-c3ccc(OC)c(O)c3)n(C)c2c1 the inhibition (Tubulin (Homo sapiens) [1]) was 34%, the IC50 [2] was > 20000 nM and the GI50 (NCI-H460) was 4140 nM. For the same compound, the GI50 (DU-145) was 2680 nM and the GI50 (SK-OV-3) was 2050 nM.
